In series [1] the target is T1, Prostaglandin G/H synthase 2 (Homo sapiens, UniProt P35354).
T1 sequence (P35354 whole entry): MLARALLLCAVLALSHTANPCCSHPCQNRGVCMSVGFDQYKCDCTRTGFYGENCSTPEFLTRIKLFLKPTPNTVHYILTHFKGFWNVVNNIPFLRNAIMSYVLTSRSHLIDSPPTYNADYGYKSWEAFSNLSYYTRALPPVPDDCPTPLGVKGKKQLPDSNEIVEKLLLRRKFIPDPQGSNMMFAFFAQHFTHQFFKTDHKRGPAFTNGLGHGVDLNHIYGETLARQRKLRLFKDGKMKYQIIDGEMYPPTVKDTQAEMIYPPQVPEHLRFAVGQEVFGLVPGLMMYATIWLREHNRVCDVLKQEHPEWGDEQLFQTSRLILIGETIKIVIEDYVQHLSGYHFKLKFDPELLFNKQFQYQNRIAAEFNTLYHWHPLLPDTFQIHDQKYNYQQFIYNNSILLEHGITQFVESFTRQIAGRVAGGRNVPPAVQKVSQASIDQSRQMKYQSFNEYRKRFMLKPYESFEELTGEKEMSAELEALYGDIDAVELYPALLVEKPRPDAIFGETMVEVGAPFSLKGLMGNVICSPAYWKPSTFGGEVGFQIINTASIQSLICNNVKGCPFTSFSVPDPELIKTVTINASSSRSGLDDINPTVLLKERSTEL
The series is described as follows: Inhibition of COX-2 by chemiluminescent assay.

A short description of series [2]: Selectivity index, ratio of IC50 for COX-1 to IC50 for COX-2. In outline:
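COX-1 and COX-2 inhibition measured with a chemiluminescent enzyme assay kit. Each IC₅₀ (50% enzyme inhibition) is the mean of two determinations. Selectivity index taken as COX-1 IC₅₀ divided by COX-2 IC₅₀.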

In the next series the test system is RAW264.7. The series is described as follows: Inhibition of LPS-induced COX-2 expression in mouse RAW264.7 cells at >1.25 uM by Western blot analysis. Format: functional, cell-based. For orientation: Immunoblotting shows a protein as a band on a membrane.
The target in series [3] is Prostaglandin G/H synthase 1 (Homo sapiens, UniProt P23219). Description: Inhibition of COX-1 by chemiluminescent assay.
Prostaglandin G/H synthase 1, sequence (P23219 whole entry): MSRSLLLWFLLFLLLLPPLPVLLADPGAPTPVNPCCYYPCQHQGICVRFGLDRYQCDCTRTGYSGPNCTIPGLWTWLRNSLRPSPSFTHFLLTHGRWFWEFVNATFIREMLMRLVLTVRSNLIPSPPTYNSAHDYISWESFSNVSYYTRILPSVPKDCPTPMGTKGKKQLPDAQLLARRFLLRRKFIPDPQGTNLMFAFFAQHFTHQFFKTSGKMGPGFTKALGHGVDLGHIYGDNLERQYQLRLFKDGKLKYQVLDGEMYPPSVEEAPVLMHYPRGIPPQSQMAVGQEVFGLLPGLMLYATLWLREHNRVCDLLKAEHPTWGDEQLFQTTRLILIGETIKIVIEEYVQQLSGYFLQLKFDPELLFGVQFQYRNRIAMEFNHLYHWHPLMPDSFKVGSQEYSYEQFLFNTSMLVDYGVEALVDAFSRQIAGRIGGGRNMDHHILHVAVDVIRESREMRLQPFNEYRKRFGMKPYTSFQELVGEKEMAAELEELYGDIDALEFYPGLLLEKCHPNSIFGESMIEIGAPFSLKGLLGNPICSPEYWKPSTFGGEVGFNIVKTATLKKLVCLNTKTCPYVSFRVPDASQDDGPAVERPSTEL
A short description of series [4]: Cytotoxicity against LPS-activated mouse RAW264.7 cells after 24 hrs by MTT method. Format: cell-based. Conditions: LPS-activated RAW264.7 cells. The method, boiled down:
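MTT assay in RAW264.7 cells grown in DMEM with 5% FBS, penicillin and streptomycin at 37 °C under 5% CO₂. Cells were seeded at 5 × 10⁴ per well and exposed for 24 h to compounds diluted from DMSO stocks (0.1% DMSO final). MTT (4 mg/mL) was added 4 h before the end, then plates were centrifuged and supernatant removed. CC₅₀ is the concentration cutting viability to 50%; mean of three experiments in triplicate.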
In general terms: Tetrazolium dyes change colour on reduction, which living cells bring about.

SMILES strings stand for the structures. Activity calls are given as the source filed them. The rule behind the calls is not given here.

One may read the IC50 as the concentration at which inhibition is half-maximal. In general, CC50 refers to the concentration giving 50% cytotoxicity. Higher therefore signals lower toxicity to the cells. For `Cc1ccc(C2=NN(C3=NC(=O)CS3)C(c3ccccc3)C2)cc1C` (stereo unspecified), the IC50 in series [1] came out at 0.5 µM; in series [3] it was 42.4 µM. Also, the Ratio IC50 in series [2] stood at 84.8. For the same compound, the inhibition result in the series with RAW264.7 is “Active”. The same compound displayed a CC50 at 24 h in series [4] of over 450 µM.
As to `Cc1ccc(C2=NN(C3=NC(=O)CS3)C(c3cccc(Cl)c3)C2)cc1C` (stereo unspecified), the IC50 is 5.2 µM in series [1] and over 50 µM in series [3]. Besides, the Ratio IC50 in series [2] was over 9.6. The same compound yielded a CC50 at 24 h in series [4] of 178 µM.
For `Cc1ccccc1C1CC(c2ccc(Cl)c(Cl)c2)=NN1C1=NC(=O)CS1` (stereo unspecified), the IC50 came to 16.3 µM in series [1] and 45.6 µM in series [3]. The Ratio IC50 in series [2] was 2.8. The compound also displayed a CC50 at 24 h in series [4] of 179 µM.
Consider `COc1ccc(C2CC(c3ccc(C)c(C)c3)=NN2C2=NC(=O)CS2)cc1` (stereo unspecified), for which the IC50 in series [1] was 2.9 µM; in series [3], over 50 µM. Moreover, in series [2], the Ratio IC50 is over 17.2. In series [4], this compound yielded a CC50 at 24 h of 387 µM.
For the compound `O=C1CSC(N2N=C(c3ccc(Cl)c(Cl)c3)CC2c2ccc(F)cc2)=N1` (stereo unspecified), the results for the IC50 in series [1] and in series [3] were 19.4 µM and 34.3 µM, respectively. The Ratio IC50 in series [2] stood at 1.8. The compound further displayed a CC50 at 24 h in series [4] of 139 µM.
`Cc1ccc(C2CC(c3ccc(C)c(C)c3)=NN2C2=NC(=O)CS2)cc1` (stereo unspecified): the IC50 came out at 1.2 µM in series [1] and 45.3 µM in series [3]. In series [2], the Ratio IC50 was found to be 37.8. Further, the midpoint of cytotoxicity in series [4], the CC50 at 24 h, lay at 384 µM.
Take `Cc1ccc(C2=NN(C3=NC(=O)CS3)C(c3ccc(Cl)cc3)C2)cc1C` (stereo unspecified): the IC50 is 4.5 µM in series [1] and 48.6 µM in series [3]. Further, the Ratio IC50 in series [2] is 10.8. For the same compound, half-maximal cytotoxicity in series [4] (CC50 at 24 h) was put at 226 µM.
Regarding `O=C1CSC(N2N=C(c3ccc(Cl)c(Cl)c3)CC2c2ccc(Cl)cc2)=N1` (stereo unspecified), the results for the IC50 in series [1] and in series [3] were 11.7 µM and 37.7 µM, respectively. Also, the Ratio IC50 in series [2] turned out to be 3.2. This compound also yielded a CC50 at 24 h in series [4] of 187 µM.
The corresponding values for `Cc1ccc(C2=NN(C3=NC(=O)CS3)C(c3ccccc3Cl)C2)cc1C` (stereo unspecified) are 7.2 µM, 44.1 µM, 6.1 and 227 µM.
For `O=C1CSC(N2N=C(c3ccc(Cl)c(Cl)c3)CC2c2cccc(Cl)c2)=N1` (stereo unspecified), the IC50 in series [1] was 16.1 µM; in series [3], over 50 µM. Also, the Ratio IC50 in series [2] was over 3.1. The compound also had a CC50 at 24 h in series [4] of 165 µM.
Take `Cc1ccc(C2CC(c3ccc(Cl)c(Cl)c3)=NN2C2=NC(=O)CS2)cc1` (stereo unspecified): the values for the IC50 in series [1] and in series [3] were 4.7 µM and 44.3 µM, respectively. Moreover, in series [2], the Ratio IC50 came out at 9.4. The same compound returned a CC50 at 24 h in series [4] of 279 µM.
In the case of `Cc1cccc(C2CC(c3ccc(C)c(C)c3)=NN2C2=NC(=O)CS2)c1` (stereo unspecified), the IC50 in series [1] was 2.7 µM; in series [3] it was over 50 µM. The Ratio IC50 in series [2] is over 18.5. In series [4], this compound gave a CC50 at 24 h of 237 µM.
With `Cc1cccc(C2CC(c3ccc(Cl)c(Cl)c3)=NN2C2=NC(=O)CS2)c1` (stereo unspecified), the values for the IC50 in series [1] and in series [3] were 7.2 µM and over 50 µM, respectively. Besides, the Ratio IC50 in series [2] was over 6.9. Also, it took 204 µM to reach half-maximal cytotoxicity in series [4] (CC50 at 24 h).
Consider `COc1ccc(C2CC(c3ccc(Cl)c(Cl)c3)=NN2C2=NC(=O)CS2)cc1` (stereo unspecified), for which the IC50 is 6.8 µM in series [1] and over 50 µM in series [3]. The Ratio IC50 in series [2] was over 7.4. The compound also showed a CC50 at 24 h in series [4] of 264 µM.
With `O=C1CSC(N2N=C(c3ccc(Cl)c(Cl)c3)CC2c2ccccc2)=N1` (stereo unspecified), the IC50 in series [1] was found to be 2.7 µM; in series [3] it was 33.2 µM. In addition, the Ratio IC50 in series [2] was 12.3. The same compound gave a CC50 at 24 h in series [4] of 295 µM.
Turning to `Cc1ccc(C2=NN(C3=NC(=O)CS3)C(c3ccc(Br)cc3)C2)cc1C` (stereo unspecified), the half-inhibitory concentration (IC50) was 1.8 µM in series [1] and over 50 µM in series [3]. In addition, the Ratio IC50 in series [2] was over 27.8. The compound further showed a CC50 at 24 h in series [4] of 365 µM.
On to `Cc1ccc(C2=NN(C3=NC(=O)CS3)C(c3ccccc3C)C2)cc1C` (stereo unspecified), for which the IC50 in series [1] turned out to be 6.3 µM; in series [3], 47.2 µM. In addition, the Ratio IC50 in series [2] amounted to 7.5. In series [4], this compound registered a CC50 at 24 h of 317 µM.
For the compound `O=C1CSC(N2N=C(c3ccc(Cl)c(Cl)c3)CC2c2ccc(Br)cc2)=N1` (stereo unspecified), the IC50 was 7.6 µM in series [1] and 48.5 µM in series [3]. For the same compound, in series [2], the Ratio IC50 is 6.4. This compound gave a CC50 at 24 h in series [4] of 280 µM.
For the compound `Cc1ccc(C2=NN(C3=NC(=O)CS3)C(c3ccc(F)cc3)C2)cc1C` (stereo unspecified), the IC50 was 6.4 µM in series [1] and 40.8 µM in series [3]. In addition, in series [2], the Ratio IC50 came to 6.4. In series [4], this compound registered a CC50 at 24 h of 246 µM.
For `O=C1CSC(N2N=C(c3ccc(Cl)c(Cl)c3)CC2c2ccccc2Cl)=N1` (stereo unspecified), the results for the IC50 in series [1] and in series [3] were 18.4 µM and 40.2 µM, respectively. The Ratio IC50 in series [2] is 2.2. The compound further showed a CC50 at 24 h in series [4] of 143 µM.

Values taken from ChEMBL document CHEMBL2157901, “Synthesis, biological evaluation and molecular modeling of dihydro-pyrazolyl-thiazolinone derivatives as potential COX-2 inhibitors” (Bioorg Med Chem, 2012).
